According to ChEMBL document CHEMBL3286357, “Design, synthesis and pharmacological evaluation of novel substituted quinoline-2-carboxamide derivatives as human dihydroorotate dehydrogenase (hDHODH) inhibitors and anticancer agents” (Eur J Med Chem, 2014):

How the values were obtained:
[1] = Retention time of compound by HPLC analysis; format: physicochemical
[2] = system: A-375; assay: Antiproliferative activity against human A375 cells at 0.01 ug/ml for 24 hrs by MTT assay; format: functional; settings: A-375, 24 h
Outline: (§1)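 HEP-3B or A-375 cells were grown in DMEM with 10% FBS, 5% HBSS, penicillin, streptomycin and amphotericin B at 37 C and 5% CO2. Cells were seeded at 2 × 10^4 per well and preincubated for 24 h. They were then exposed to ten 1:3 serial dilutions from a top concentration of 100, made from 2% DMSO stocks. MTT was added for 3 h, formazan was dissolved in DMSO, and A550 was read. Wells were run in triplicate across three independent experiments. IC50 came from dose-response curves.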

[3] = system: A-375; assay: Antiproliferative activity against human A375 cells at 0.02 ug/ml for 24 hrs by MTT assay; format: functional; settings: A-375, 24 h; outline: as §1
[4] = system: A-375; assay: Antiproliferative activity against human A375 cells at 0.05 ug/ml for 24 hrs by MTT assay; format: functional; settings: A-375, 24 h; outline: as §1
[5] = system: A-375; assay: Antiproliferative activity against human A375 cells at 0.14 ug/ml for 24 hrs by MTT assay; format: functional; settings: A-375, 24 h; outline: as §1
[6] = system: A-375; assay: Antiproliferative activity against human A375 cells at 0.41 ug/ml for 24 hrs by MTT assay; format: functional; settings: A-375, 24 h; outline: as §1
[7] = system: A-375; assay: Antiproliferative activity against human A375 cells at 1.23 ug/ml for 24 hrs by MTT assay; format: functional; settings: A-375, 24 h; outline: as §1
[8] = system: A-375; assay: Antiproliferative activity against human A375 cells at 3.7 ug/ml for 24 hrs by MTT assay; format: functional; settings: A-375, 24 h; outline: as §1
[9] = system: A-375; assay: Antiproliferative activity against human A375 cells at 11.11 ug/ml for 24 hrs by MTT assay; format: functional; settings: A-375, 24 h; outline: as §1
[10] = system: A-375; assay: Antiproliferative activity against human A375 cells at 33.33 ug/ml for 24 hrs by MTT assay; format: functional; settings: A-375, 24 h; outline: as §1
[11] = system: A-375; assay: Antiproliferative activity against human A375 cells at 100 ug/ml for 24 hrs by MTT assay; format: functional; settings: A-375, 24 h; outline: as §1
[12] = Antiproliferative activity against human Hep3B cells at 0.01 ug/ml for 24 hrs by MTT assay; format: functional, Hep 3B2; outline: as §1
[13] = Antiproliferative activity against human Hep3B cells at 0.02 ug/ml for 24 hrs by MTT assay; format: functional, Hep 3B2; outline: as §1
[14] = Antiproliferative activity against human Hep3B cells at 0.05 ug/ml for 24 hrs by MTT assay; format: functional, Hep 3B2; outline: as §1
[15] = Antiproliferative activity against human Hep3B cells at 0.14 ug/ml for 24 hrs by MTT assay; format: functional, Hep 3B2; outline: as §1
[16] = Antiproliferative activity against human Hep3B cells at 0.41 ug/ml for 24 hrs by MTT assay; format: functional, Hep 3B2; outline: as §1
[17] = Antiproliferative activity against human Hep3B cells at 1.23 ug/ml for 24 hrs by MTT assay; format: functional, Hep 3B2; outline: as §1
[18] = Antiproliferative activity against human Hep3B cells at 3.7 ug/ml for 24 hrs by MTT assay; format: functional, Hep 3B2; outline: as §1
[19] = Antiproliferative activity against human Hep3B cells at 11.11 ug/ml for 24 hrs by MTT assay; format: functional, Hep 3B2; outline: as §1
[20] = Antiproliferative activity against human Hep3B cells at 33.33 ug/ml for 24 hrs by MTT assay; format: functional, Hep 3B2; outline: as §1
[21] = Antiproliferative activity against human Hep3B cells at 100 ug/ml for 24 hrs by MTT assay; format: functional, Hep 3B2; outline: as §1
[22] = system: A-375 (human melanoma); assay: Antiproliferative activity against human A375 cells for 24 hrs by MTT assay; settings: A-375, 24 h
[23] = system: HEP-3B (human hepatoma); assay: Antiproliferative activity against human Hep3B cells for 24 hrs by MTT assay
[24] = target: Dihydroorotate dehydrogenase (quinone), mitochondrial (Homo sapiens, UniProt Q02127); assay: Inhibition of recombinant human DHODH activity after 20 mins by DCIP dye based colorimetric analysis in presence of 1 mM L-dihydroorotate and 0.1 mM CqD
Sequence of Dihydroorotate dehydrogenase (quinone), mitochondrial (Q02127 whole entry): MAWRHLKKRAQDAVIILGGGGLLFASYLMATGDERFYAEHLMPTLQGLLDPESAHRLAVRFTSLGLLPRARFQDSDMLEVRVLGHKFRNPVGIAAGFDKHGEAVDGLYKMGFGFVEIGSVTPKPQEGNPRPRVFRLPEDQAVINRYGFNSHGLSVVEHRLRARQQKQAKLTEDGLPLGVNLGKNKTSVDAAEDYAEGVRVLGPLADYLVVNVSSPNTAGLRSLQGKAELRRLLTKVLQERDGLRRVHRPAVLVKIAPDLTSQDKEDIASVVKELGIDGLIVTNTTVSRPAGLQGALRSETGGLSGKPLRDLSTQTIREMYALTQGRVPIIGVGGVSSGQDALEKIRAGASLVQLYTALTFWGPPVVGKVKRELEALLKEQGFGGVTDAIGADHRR

SMILES | Retention_time [1] | inhibition at 0.01 µg/mL [2] | inhibition at 0.02 µg/mL [3] | inhibition at 0.05 µg/mL [4] | inhibition at 0.14 µg/mL [5] | inhibition at 0.41 µg/mL [6] | inhibition at 1.23 µg/mL [7] | inhibition at 3.7 µg/mL [8] | inhibition at 11.11 µg/mL [9] | inhibition at 33.33 µg/mL [10] | inhibition at 100 µg/mL [11] | inhibition at 0.01 µg/mL [12] | inhibition at 0.02 µg/mL [13] | inhibition at 0.05 µg/mL [14] | inhibition at 0.14 µg/mL [15] | inhibition at 0.41 µg/mL [16] | inhibition at 1.23 µg/mL [17] | inhibition at 3.7 µg/mL [18] | inhibition at 11.11 µg/mL [19] | inhibition at 33.33 µg/mL [20] | also measured
COc1ccc2nc(C(=O)Nc3c(F)cc(-c4cccc(F)c4)cc3F)c(C)c(O)c2c1 | 7.1 min | 0.79% | 2.13% | 6.38% | 11.6% | 28.7% | 36.2% | 49.9% | 57.2% | 64.9% | 96.8% | 0.105% | 0.87% | 1.35% | 2.68% | 4.5% | 13.3% | 25.2% | 29.3% | 31.2% | inhibition at 100 µg/mL [21]: 46.2%; IC50 [22]: 5.03 µM; IC50 [23]: 6.98 µM; IC50 [24]: 0.94 µM
Cc1c(C(=O)Nc2c(F)cc(-c3cccc(F)c3)cc2F)nc2ccc(C(F)(F)F)cc2c1O | 7 min | 0.16% | 1.28% | 3.47% | 9.37% | 16.5% | 21.2% | 34.3% | 46.3% | 61.3% | 95.2% | -0.33% | 0.06% | 1.35% | 2.65% | 9.38% | 15.3% | 31.2% | 36.2% | 45.2% | inhibition at 100 µg/mL [21]: 68.4%; IC50 [22]: 29.9 µM; IC50 [23]: 12.6 µM; IC50 [24]: 6.09 µM
Cc1c(C(=O)Nc2c(F)cc(-c3cccc(F)c3)cc2F)nc2ccc(F)cc2c1C(=O)O | 7.2 min | -0.56% | -0.22% | 0.37% | 1.05% | 3.02% | 16.3% | 24.5% | 36.2% | 41.3% | 64.3% | -0.35% | -0.13% | 0.05% | 0.65% | 1.06% | 2.45% | 11.2% | 26.3% | 34.3% | inhibition at 100 µg/mL [21]: 65.2%; IC50 [22]: 14.7 µM; IC50 [23]: 81.9 µM; IC50 [24]: 4.58 µM
Cc1c(C(=O)Nc2c(F)cc(-c3cccc(F)c3)cc2F)nc2ccc(OC(F)(F)F)cc2c1C(=O)O | 6.9 min | -0.11% | 0.95% | 1.06% | 3.06% | 15.2% | 24.4% | 37.9% | 42.4% | 53.1% | 68.8% | 0.45% | 1.22% | 3.05% | 7.28% | 15.3% | 21.2% | 29.8% | 37.3% | 46.2% | inhibition at 100 µg/mL [21]: 75.3%; IC50 [22]: 4.8 µM; IC50 [23]: 22 µM; IC50 [24]: 1.5 µM
Cc1c(C(=O)Nc2c(F)cc(-c3cccc(F)c3)cc2F)nc2ccc(C(F)(F)F)cc2c1C(=O)O | 6.8 min | 0.12% | 0.37% | 1.04% | 2.56% | 7.82% | 18.3% | 27.8% | 45.4% | 51% | 61.3% | 0.2% | 1.15% | 1.68% | 2.13% | 6.42% | 17.2% | 21.3% | 31.2% | 43.3% | inhibition at 100 µg/mL [21]: 72.3%; IC50 [22]: 7.57 µM; IC50 [23]: 42.8 µM; IC50 [24]: 3.44 µM
COc1ccc2nc(C(=O)Nc3ccc(-c4ccccc4)cc3)c(C)c(C(=O)O)c2c1 | 7.4 min | 0.35% | 0.68% | 1.26% | 3.65% | 11.3% | 21.3% | 33.6% | 47.9% | 58.3% | 70.2% | -0.12% | 0.05% | 0.65% | 2.01% | 5.31% | 11.2% | 19.4% | 28.3% | 33.6% | inhibition at 100 µg/mL [21]: 72.5%; IC50 [22]: 9.43 µM; IC50 [23]: > 100 µM; IC50 [24]: 1.09 µM
